Screening data: PubChem BioAssay, several laboratories
Only some compounds are listed: those with a hit (about 1.1% of all), similar ones and a draw of the others.
CAL PDZ FP-1 = human CAL PDZ-peptide interaction inhibition | purified CAL PDZ, TMR-peptide fluorescence polarization, 1 h | inhibition, % at 20 µM | 0.02% of 330,000 active;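 active means highest replicate inhibition of at least 40%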
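Test system: tagged CAL PDZ domain / Buffer or medium: sodium phosphate/NaCl buffer pH 7.4 with TCEP, IgG, Thesit / Reagent: TMR-labelled reporter peptide T*-PRC34 bound in PDZ groove / Compound dosing: single point, 20 µM / Schedule: 1 h incubation at room temperature before polarization reading / Technique: fluorescence polarization (mP) / Benchmarks: unlabelled peptide, DMSO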
CAL PDZ FP-2 = CAL PDZ (human) peptide binding inhibition; Q9HD26; purified CAL PDZ, TMR-peptide fluorescence polarization, 1 h; 0.92% of 300,000 active; AID 602252; inhibition, % at 24.9 µM;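 active means mean inhibition of at least 30% with at least half of replicates also reaching 30%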
ERAP1 HTS inh = inhibitors of human ERAP1 aminopeptidase; Q9NZ08; recombinant ERAP1, Leu-AMC fluorescence, 60 min; inhibition, % at 10.7 µM; 0.15% of 340,000 active; AID 652197;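 active means mean replicate inhibition of at least 30%, or all replicates individually reaching that 30% level; inactive means mean below 30% and not every replicate reaching it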
Rin1-Abl PPI inh = human Rin1-Abl interaction inhibition. TR-FRET Rin1/Abl binding, biochemical. inhibition, % at 7.35 µM. AID 588664. 0.4% of 360,000 active. P00519+Q13671; in the data active means inhibition above about 5%, passing the limit was not always enough
ERp5 inh = blocks human ERp5 reductase activity on insulin. inhibition, % at 9.99 µM. ERp5 insulin aggregation, absorbance 650 nm, 90 min. AID 651711. 0.05% of 350,000 active;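 active means mean replicate inhibition above about 25%, with every replicate also reaching it, limit read from the data, passing the limit was not always enough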
PDI turbidity = blocks human protein disulfide isomerase activity; AID 588391; inhibition, % at 10 µM; 0.052% of 350,000 active; PDI insulin aggregation turbidity, A650, 90 min;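 active means mean inhibition across replicates of 30% or more, whatever share of single replicates reach that level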
Target sequence (P07237 whole entry, looked up): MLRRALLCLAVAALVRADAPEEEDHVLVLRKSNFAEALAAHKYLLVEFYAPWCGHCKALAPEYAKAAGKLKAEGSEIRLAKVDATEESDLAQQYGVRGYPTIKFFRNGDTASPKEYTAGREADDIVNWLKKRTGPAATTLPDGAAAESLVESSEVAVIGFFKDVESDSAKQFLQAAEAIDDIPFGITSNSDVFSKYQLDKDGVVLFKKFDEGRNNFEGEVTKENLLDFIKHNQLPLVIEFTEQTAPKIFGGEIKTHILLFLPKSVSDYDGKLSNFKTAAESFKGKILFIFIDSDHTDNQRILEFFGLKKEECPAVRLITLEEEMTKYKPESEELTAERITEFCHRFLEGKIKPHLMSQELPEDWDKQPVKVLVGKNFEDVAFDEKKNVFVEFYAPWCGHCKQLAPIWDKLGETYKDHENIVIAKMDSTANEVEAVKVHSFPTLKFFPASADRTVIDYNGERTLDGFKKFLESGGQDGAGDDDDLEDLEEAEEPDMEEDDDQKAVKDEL
Numbers stand for hits; n = inactive; x = not tested or not shown; + = active, no number.

SMILES | CAL PDZ FP-1 | CAL PDZ FP-2 | ERAP1 HTS inh | Rin1-Abl PPI inh | ERp5 inh | PDI turbidity
C[C@@H]1CCCCO[C@H](CN(C)C)[C@H](C)CN([C@H](C)CO)C(=O)c2cc(NS(=O)(=O)c3ccc(F)cc3)ccc2O1 | x | x | n | x | n | x
O=C1CN(S(=O)(=O)c2ccccc2)C[C@@H]2[C@@H](c3ccc(C#CCc4ccccc4)cc3)[C@H](CO)N12 | x | x | n | x | n | x
Fc1ccccc1-c1nnc2c3ccccc3nc(N3CCOCC3)n12 | n | x | x | 5.7 | x | n
COc1cccc(CCNC(=O)C2CCC(=O)N(Cc3cccc(OC)c3)C2)c1 (centres undefined) | n | n | n | n | n | n
Cc1ccc2nc(SC(C)C(=O)NC3CCCC3)[nH]c2c1 (centres undefined) | n | n | n | n | n | n
CC(NC(=O)/C(C#N)=C/c1ccc(OCC(=O)O)cc1)c1ccccc1 (centres undefined) | n | n | 35.4 | n | n | n
Cc1cccc(N2CCN(C(=O)c3ccc(NC4=NC5CS(=O)(=O)CC5S4)cc3)CC2C)c1 (centres undefined) | n | 92.8 | n | n | n | n
C/C=C/c1ccc2c(c1)O[C@@H](CN(C)C(=O)Nc1cc(F)ccc1F)[C@H](C)CN([C@@H](C)CO)S2(=O)=O | x | x | n | x | n | x
COc1ccc(-c2c(NC(C)=O)n(C)c3ccccc3c2=O)cc1 | n | 45 | x | n | x | n
N#CC1C(=O)NC(c2ccccc2)=CC1c1ccccc1 (centres undefined) | n | 110 | n | n | n | n
Cc1ccc(S(=O)(=O)c2ccc(Oc3cccc(C)c3)cc2)cc1 | n | n | x | n | x | 32
COc1ccccc1NC(=O)c1ccccc1S(=O)(=O)c1ccc([N+](=O)[O-])cc1 | n | 72 | n | n | n | n
CCN(c1ccccc1)S(=O)(=O)c1ccc(OC)c(NC(=O)c2cc(Cl)ccn2)c1 | n | n | n | n | n | n
Cc1noc(C)c1NC(=O)N(C)C[C@@H]1Oc2ccc(NC(=O)Nc3ccccc3)cc2CC(=O)N([C@@H](C)CO)C[C@@H]1C | x | x | n | x | n | x
CC(=O)c1ccc(-c2ccc(C(=O)NCC(c3ccc(F)cc3)N3CCOCC3)o2)cc1 (centres undefined) | n | 142 | n | n | n | n
Cc1ccc(S(=O)(=O)N(C)c2ccc(OC(C)C(=O)N3CCCC3)cc2)cc1C (centres undefined) | n | n | n | n | n | n
COc1cc(CO)ccc1OCc1ccc(Cl)nc1 | n | x | x | n | n | n
O=C(NC1(O)C(=O)c2ccccc2C1=O)c1ccc(C(F)(F)F)cc1 | x | x | n | 18 | n | n
O=C1NCC(O)=C1C=NCCO | n | n | x | n | x | n
O=C(Nc1cccc2ccccc12)C1CCN(C(=O)NCc2ccccc2)CC1 | n | n | x | n | x | n
CCOc1cccc(-c2c(C(=O)N/N=C/c3ccc(C)o3)nnn2-c2nonc2N)c1 | n | n | n | n | 26.7 | n
COc1cc([N+](=O)[O-])ccc1NC(=O)NCC1CCN(Cc2ccc(Cl)cc2)CC1 | x | 46 | n | n | n | n
CCS(=O)(=O)Nc1ccc2c(c1)C(=O)N(C)C[C@H](OC)[C@H](C)CN(C(C)=O)[C@H](C)CO2 | x | x | n | x | n | x
CCSc1nnc([C@H](Cc2c[nH]c3ccccc23)NC(=O)OC(C)(C)C)o1 | n | n | x | n | x | 49
Cc1ccc(S(=O)(=O)c2ccc(C)cc2)cc1 | n | n | n | n | n | n
SMILES | CAL PDZ FP-1 | CAL PDZ FP-2 | ERAP1 HTS inh | Rin1-Abl PPI inh | ERp5 inh | PDI turbidity
COc1cccc(C(=O)Nc2ccc3c(c2)OC[C@@H](C)NC[C@H](C)[C@H](OC)CN(C)C3=O)c1 | x | x | n | x | n | x
CCN(c1ccccc1)S(=O)(=O)c1ccc(OC)c(NC(=O)c2c(C)noc2C)c1 | n | n | n | n | 27.4 | n
CN(C)c1ncc(S(=O)(=O)c2ccccc2)c(N)n1 | n | n | n | n | n | n
O=C(NNc1ccccc1)/C(=C\c1cccnc1)NC(=O)c1ccccc1 | n | 73.1 | n | n | n | n
O=C(O)CN1C(=O)/C(=C\c2ccccc2OCc2ccc(F)cc2)SC1=S | n | n | 32.3 | n | n | n
CO[C@H]1CN(C)C(=O)c2ccc(NC(=O)Nc3cccc(Cl)c3)cc2OC[C@H](C)N(C(=O)Nc2c(C)noc2C)C[C@@H]1C | x | x | n | x | n | x
COc1ccc(NC(=O)NC2CCCc3ccccc32)c(OC)c1 (centres undefined) | n | n | n | n | n | n
COc1ccc2oc(=N)c(C(=O)Nc3ccc(C)cc3)cc2c1 | n | n | n | n | n | n
C[C@@H]1CCCCO[C@H](CN(C)S(=O)(=O)c2ccc(Cl)cc2)[C@@H](C)CN([C@@H](C)CO)C(=O)c2cc(NC(=O)CCCN(C)C)ccc2O1 | x | x | n | x | n | x
O=C(Oc1ccc(Cl)c2cccnc12)c1cccnc1 | x | 51.8 | n | n | n | n
CC(NC(=O)c1cc(-c2ccncc2)nc2ccc(Br)cc12)C1CCCO1 (centres undefined) | n | 45 | n | n | n | n
Cc1ccc(C(=O)N/C(=C/c2ccc(-c3cc(C(F)(F)F)ccc3Cl)o2)C(=O)NCc2cccnc2)cc1 | n | n | x | n | x | n
COc1ccc(CNc2nc3nc(C)c(Cl)c(=O)n3[nH]2)cc1OC | n | n | x | n | x | n
O=C(NCC1CC1)[C@@H]1[C@@H](CO)[C@@H]2Cn3c(ccc(C4=CCCC4)c3=O)[C@@H]2N1C(=O)C1CC1 | x | x | n | x | n | x
C=CCNC(=S)NNC(=O)c1ccc(C)c(Cl)c1 | n | 67 | n | n | n | n
COc1ccc(N/N=C(\C#N)C(=N)N2CCCCC2)cc1 | n | 49 | x | n | n | n
CC(=O)c1ccc(OCc2cc(C(=O)N(C)Cc3cc(C)no3)no2)cc1 | n | n | n | n | n | n
Cc1ccc(C)c(OCC(O)CN2CCC(Cc3ccccc3)CC2)c1 (centres undefined) | n | 37 | n | n | n | n
CNC[C@H]1Oc2ccc(NC(=O)Cc3ccccc3)cc2C(=O)N([C@@H](C)CO)C[C@H]1C | x | x | n | x | n | x
CC(NS(=O)(=O)c1ccc(Cl)c(Cl)c1)C(=O)OCC(=O)Nc1ccc2c(c1)OCO2 (centres undefined) | 70.3 | n | n | n | n | n
Cn1c(CNC(=O)CCNC(=O)c2cccc(Cl)c2)cc(=O)n(C)c1=O | n | 43.0 | n | n | n | n
CCOC(=O)c1c(NC(=O)c2cccs2)sc(CC)c1-c1cccs1 | n | 31 | x | n | x | n
O=C(NNS(=O)(=O)c1ccccc1)c1ccccc1-n1cccc1 | n | 41.4 | n | n | n | n
CC(=O)c1ccc(S(=O)(=O)Nc2ccc(Cl)c(S(=O)(=O)N3CCCC3)c2)cc1 | n | 63.1 | n | n | n | n
Cc1ccc(S(=O)(=O)N(C)c2ccc(OC(=O)c3cccs3)cc2)cc1C | n | 49.1 | n | n | n | n
CCCC(=O)Nc1ccc(NC(=O)Cc2ccccc2)cn1 | n | n | x | n | x | n
